The nature of experiment [1]: Her2 expression decrease, cell viability multiplex – SKBR3 breast tumor cells, AlphaScreen, ATP viability, primary screen (AID 461).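 On Her2 level: lower value means less Her2 protein in the cells.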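 On viability: percent of carrier control wells set as 100% viability.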 As to conditions: SKBR3 Her2 protein level, 18-24 h, measured here: SKBR3 viability, ATP luminescence, at 10 µM.
Experiment [2] addresses Receptor tyrosine-protein kinase erbB-2 (Homo sapiens) (UniProt P04626). The description is as above. As to conditions: 18-24 h, at 10 µM, stronger effect = lower value.
Experiment [3] is described as follows: reduced viability of SK-BR-3 breast cancer cells – cell-based, 24 h, human, pilot screen (AID 572;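 active means viability at or below 10% of carrier control in both of two separate runs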;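 further: compound exposure lasted between 18 and 24 h rather than exactly 24 h; 100% = carrier-treated control wells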). As to conditions: SK-BR-3 viability, CellTiter-Glo luminescence, at 10 µM, stronger effect = lower value.
Experiment [4] is described as follows: HUVEC growth inhibition – cell-based, human, primary screen (AID 575;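 active means viability at or below 30% in both replicate assays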;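 further: 100% = median of untreated cell wells with 0.1% DMSO on each plate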). As to conditions: HUVEC proliferation, CellTiter-Glo luminescence, 72 h; at 10 µM; stronger effect = lower value. In a few lines:
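System: primary human umbilical vein endothelial cells; Quantity: 1250 endothelial cells in each well; Buffer or medium: supplemented EBM, 2% fetal bovine serum; Doses: one dose, 10 µM final, 0.1% DMSO; Incubation: 72 h compound incubation; Technique: ATP-based CellTiter-Glo luminescent read; Evaluation: percent of median DMSO-control luminescence; Controls: vehicle and MePR control wells.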

A short description of experiment [5]: H69AR cell proliferation blockers – human, duplicate replicates, primary screen (AID 580;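 active means viability at or under a set limit in both replicates, limit being median viability minus 3 SD, cut at about 48% in these data, passing the limit was not always enough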;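 further: 100% = mean luminescence of untreated wells and 0% = no signal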). As to conditions: H69AR lung tumor cells viability, ATP luminescence, 72 h; at 10 µM; stronger effect = lower value.
Experiment [6] can be described thus: MRP1 drug-resistance reversers in H69AR cells – cell-based, doxorubicin co-treatment, pilot screen (AID 601;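 active means viability loss from added drug above about 55%, and viability with drug at most 40%, in both replicates, limit read from the data, passing the limit was not always enough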). As to conditions: CellTiter-Glo, 72 h, at 10 µM; for differential viability (reversal): stronger effect = higher value.
Experiment [7] can be described thus: yeast transport mutant growth inhibition pilot in 384-well plates, post-Golgi transport modulator project (AID 636; in the data active means inhibition above about 31%). As to conditions: absorbance 615 nm, about 18 h, stronger effect = higher value.
The nature of experiment [8]: growth suppression of yeast trafficking mutant, preliminary HTS, modulators of trafficking downstream of Golgi apparatus project, 1536-format plate, OD 615 nm (AID 637; in the data active means inhibition above about 30%). As to conditions: yeast transport mutant growth, absorbance 615 nm, 18 h; stronger effect = higher value.
Setting [9] is: H69AR cells + 2 uM doxorubicin, measured here: viability with 2 uM doxorubicin, stronger effect = lower value.
Where [10] appears, read: H69AR cells, compound alone cytotoxicity.

The values that follow come from PubChem BioAssay.

The source made the active and inactive calls.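 How the source made its calls, unless noted: active means Her2 level under about 52% in both replicate screens, with viability over 70% of control (limit read from the data); inconclusive means Her2 under the limit in one screen only, or viability under 70%; inactive means Her2 level above the set limit.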

Chain of Receptor tyrosine-protein kinase erbB-2 (Homo sapiens) (P04626 whole entry, looked up): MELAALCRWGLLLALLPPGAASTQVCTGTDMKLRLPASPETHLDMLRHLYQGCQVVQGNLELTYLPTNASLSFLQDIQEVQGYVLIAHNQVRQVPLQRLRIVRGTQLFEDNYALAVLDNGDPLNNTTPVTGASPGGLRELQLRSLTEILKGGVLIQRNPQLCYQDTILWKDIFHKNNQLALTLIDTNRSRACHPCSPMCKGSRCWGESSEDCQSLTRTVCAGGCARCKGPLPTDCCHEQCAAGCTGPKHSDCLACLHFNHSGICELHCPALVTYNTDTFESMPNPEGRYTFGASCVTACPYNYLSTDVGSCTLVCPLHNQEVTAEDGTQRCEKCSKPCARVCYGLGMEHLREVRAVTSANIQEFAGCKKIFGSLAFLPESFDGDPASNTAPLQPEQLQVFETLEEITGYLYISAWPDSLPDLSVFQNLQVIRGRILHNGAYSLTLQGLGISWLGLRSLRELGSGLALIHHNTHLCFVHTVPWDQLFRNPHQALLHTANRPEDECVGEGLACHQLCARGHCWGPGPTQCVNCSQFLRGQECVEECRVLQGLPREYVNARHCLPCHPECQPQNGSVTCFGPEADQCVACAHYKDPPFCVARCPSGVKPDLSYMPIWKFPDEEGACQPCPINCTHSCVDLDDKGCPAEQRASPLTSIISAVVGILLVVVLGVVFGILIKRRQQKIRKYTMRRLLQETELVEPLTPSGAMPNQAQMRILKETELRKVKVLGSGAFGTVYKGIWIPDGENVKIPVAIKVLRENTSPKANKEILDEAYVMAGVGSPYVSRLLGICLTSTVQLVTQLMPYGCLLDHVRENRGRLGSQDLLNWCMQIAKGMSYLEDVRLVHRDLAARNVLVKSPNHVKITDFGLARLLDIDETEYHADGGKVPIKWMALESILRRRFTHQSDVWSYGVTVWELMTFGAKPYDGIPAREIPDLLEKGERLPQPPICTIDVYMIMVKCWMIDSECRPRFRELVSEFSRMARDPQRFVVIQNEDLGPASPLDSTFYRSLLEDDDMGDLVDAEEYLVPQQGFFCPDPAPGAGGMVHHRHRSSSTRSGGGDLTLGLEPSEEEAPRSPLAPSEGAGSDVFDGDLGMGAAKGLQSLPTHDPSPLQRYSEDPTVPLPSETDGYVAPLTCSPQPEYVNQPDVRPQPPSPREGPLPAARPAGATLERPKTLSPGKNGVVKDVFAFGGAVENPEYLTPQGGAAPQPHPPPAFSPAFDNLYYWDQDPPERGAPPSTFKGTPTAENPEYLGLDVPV

Turning to `COC(=O)C1=CN(C(C)C)C=C(C(=O)OC)C1c1cc2c(cc1Br)OCO2`, the viability in experiment [1] is 92.5%; in experiment [3], 92.5% (inactive); in experiment [4], 74% (inactive); in experiment [5] it was 85.4% (inactive); in experiment [6] (setting [9]), 75.9%; in experiment [6] (setting [10]), 85.4%. Further, the Her2 level in experiment [2] is 87.5% (inactive). In experiment [6] (H69AR cells + 2 uM doxorubicin), the differential viability (reversal) is 9.5% (inactive). Also, the inhibition in experiment [7] was -1.47% (inactive); in experiment [8] it was -4.29% (inactive).

Take `O=C(NCC1CCCO1)C1CCCN(S(=O)(=O)c2cccc3nsnc23)C1` (stereo not given): the viability was 95.5% in experiment [1]; 95.5% (inactive) in experiment [3]; 93.2% (inactive) in experiment [4]; 98.5% (inactive) in experiment [5]; 84.2% in experiment [6] (setting [9]); 98.5% in experiment [6] (setting [10]). Besides, the Her2 level in experiment [2] was 118% (inactive). Further, in experiment [6] (H69AR cells + 2 uM doxorubicin), the differential viability (reversal) is 14.3% (inactive). Further, the inhibition in experiment [7] was -2.27% (inactive); in experiment [8] it was -7.62% (inactive).

`O=C(Nc1ccccc1)c1cccc(N2CCCC2=O)c1`: the viability is 93% in experiment [1]; 93% (inactive) in experiment [3]; 104% (inactive) in experiment [4]; 103% (inactive) in experiment [5]; 84.8% in experiment [6] (setting [9]); 103% in experiment [6] (setting [10]). In addition, the Her2 level in experiment [2] is 114% (inactive). In addition, in experiment [6] (H69AR cells + 2 uM doxorubicin), the differential viability (reversal) is 18.2% (inactive). For the same compound, the inhibition in experiment [7] was -1.07% (inactive); in experiment [8], -9.52% (inactive).

On to `CC1=CC=CC2=NC(=O)CC(C)(C(=O)N(CC(=O)NC(C)C)C3CCCC3)N12` (stereo not given), for which the viability in experiment [1] was 101%; in experiment [3] it was 101% (inactive); in experiment [4], 96.5% (inactive); in experiment [5], 94% (inactive); in experiment [6] (setting [9]), 100%; in experiment [6] (setting [10]), 94%. Also, in experiment [2], the Her2 level is 100% (inactive). Also, the differential viability (reversal) in experiment [6] (H69AR cells + 2 uM doxorubicin) was -6.48% (inactive). Besides, the inhibition in experiment [7] was -4% (inactive); in experiment [8] it was 0.16% (inactive).

For the compound `FC(F)(F)c1nnc2ccc(NCn3nnc4ccccc43)nn12`, the viability in experiment [1] is 102%; in experiment [3], 102% (inactive); in experiment [4], 83.1% (inactive); in experiment [5], 92.9% (inactive); in experiment [6] (setting [9]) it was 88%; in experiment [6] (setting [10]), 92.9%. The Her2 level in experiment [2] is 89.5% (inactive). In addition, the differential viability (reversal) in experiment [6] (H69AR cells + 2 uM doxorubicin) was 4.94% (inactive). Further, the figures for the inhibition in experiment [7] and in experiment [8] were -4.61% (inactive) and -1.75% (inactive), respectively.

In the case of `COc1ccccc1-c1nnc(SCc2ccccn2)n1C`, the viability was 94% in experiment [1]; 94% (inactive) in experiment [3]; 113% (inactive) in experiment [4]; 80.6% (inactive) in experiment [5]; 91.4% in experiment [6] (setting [9]); 80.6% in experiment [6] (setting [10]). For the same compound, the Her2 level in experiment [2] is 107% (inactive). Moreover, the differential viability (reversal) in experiment [6] (H69AR cells + 2 uM doxorubicin) is -10.8% (inactive). For the same compound, the inhibition in experiment [7] was 7.53% (inactive); in experiment [8], 9.37% (inactive).

With `CCOC(=O)CSc1nc2ccccc2n2cnnc12`, the viability in experiment [1] was 104%; in experiment [3], 104% (inactive); in experiment [4], 91.4% (inactive); in experiment [5], 83.9% (inactive); in experiment [6] (setting [9]), 81.1%; in experiment [6] (setting [10]) it was 83.9%. The Her2 level in experiment [2] was 76.5% (inactive). Besides, the differential viability (reversal) in experiment [6] (H69AR cells + 2 uM doxorubicin) is 2.78% (inactive). Moreover, the inhibition in experiment [7] was -5.54% (inactive); in experiment [8], -2% (inactive).

Turning to `COc1ccc(CNC(=O)c2cc(-c3ccc(OC)c(OC)c3)on2)cc1`, the viability is 116% in experiment [1]; 116% (inactive) in experiment [3]; 118% (inactive) in experiment [4]; 94.4% (inactive) in experiment [5]; 85.6% in experiment [6] (setting [9]); 94.4% in experiment [6] (setting [10]). Also, in experiment [2], the Her2 level is 88.5% (inactive). For the same compound, the differential viability (reversal) in experiment [6] (H69AR cells + 2 uM doxorubicin) is 8.78% (inactive). Also, the inhibition in experiment [7] is -5.95% (inactive); in experiment [8], -3.83% (inactive).

As to `C=CCn1c(CC#N)nnc1N1CCOCC1`, the viability was 90.5% in experiment [1]; 90.5% (inactive) in experiment [3]; 100% (inactive) in experiment [4]; 109% (inactive) in experiment [5]; 89.5% in experiment [6] (setting [9]); 109% in experiment [6] (setting [10]). Besides, the Her2 level in experiment [2] is 88% (inactive). Also, the differential viability (reversal) in experiment [6] (H69AR cells + 2 uM doxorubicin) is 19.4% (inactive). Further, the inhibition in experiment [7] is -0.68% (inactive); in experiment [8], -2.22% (inactive).

As for `COc1ccc(-c2noc(-c3cc(Cl)ccc3Cl)n2)cc1OC`, the viability in experiment [1] is 122%; in experiment [3] it was 122% (inactive); in experiment [4] it was 94.9% (inactive); in experiment [5], 107% (inactive); in experiment [6] (setting [9]), 88.1%; in experiment [6] (setting [10]) it was 107%. For the same compound, the Her2 level in experiment [2] was 78% (inactive). The differential viability (reversal) in experiment [6] (H69AR cells + 2 uM doxorubicin) was 18.4% (inactive). Moreover, the results for the inhibition in experiment [7] and in experiment [8] were -2.67% (inactive) and -4.52% (inactive), respectively.

For the compound `COc1ccc(OCCC(=O)NCc2ccccc2)cc1`, the viability in experiment [1] was 103%; in experiment [3], 103% (inactive); in experiment [4] it was 95.7% (inactive); in experiment [5], 103% (inactive); in experiment [6] (setting [9]) it was 83.3%; in experiment [6] (setting [10]), 103%. The Her2 level in experiment [2] was 105% (inactive). In addition, the differential viability (reversal) in experiment [6] (H69AR cells + 2 uM doxorubicin) was 19.8% (inactive). Moreover, the inhibition is -3.2% (inactive) in experiment [7] and 2.9% (inactive) in experiment [8].

Take `Cc1nnc(SCC(=O)N2CCC(C(=O)Nc3nccs3)CC2)n1Cc1ccccc1`: the viability in experiment [1] was 91.5%; in experiment [3], 91.5% (inactive); in experiment [4], 96.2% (inactive); in experiment [5], 91.5% (inactive); in experiment [6] (setting [9]), 86.1%; in experiment [6] (setting [10]) it was 91.5%. For the same compound, the Her2 level in experiment [2] is 80% (inactive). Further, the differential viability (reversal) in experiment [6] (H69AR cells + 2 uM doxorubicin) is 5.37% (inactive). The inhibition in experiment [7] was -3.87% (inactive); in experiment [8], 0.33% (inactive).

On to `O=C(NCc1cccs1)c1cc2c(s1)CCCC2`, for which the viability in experiment [1] is 92.5%; in experiment [3], 92.5% (inactive); in experiment [4], 85.8% (inactive); in experiment [5] it was 97.6% (inactive); in experiment [6] (setting [9]) it was 92.2%; in experiment [6] (setting [10]), 97.6%. In experiment [2], the Her2 level was 102% (inactive). Further, the differential viability (reversal) in experiment [6] (H69AR cells + 2 uM doxorubicin) is 5.47% (inactive). Besides, the results for the inhibition in experiment [7] and in experiment [8] were 0.65% (inactive) and 2.13% (inactive), respectively.

With `O=C(NC1CCCC1)C(c1ccco1)N(Cc1ccccc1)C(=O)c1csnn1` (stereo not given), the viability was 88.5% in experiment [1]; 88.5% (inactive) in experiment [3]; 76.4% (inactive) in experiment [4]; 97.5% (inactive) in experiment [5]; 95.9% in experiment [6] (setting [9]); 97.5% in experiment [6] (setting [10]). Further, the Her2 level in experiment [2] is 76% (inactive). Also, the differential viability (reversal) in experiment [6] (H69AR cells + 2 uM doxorubicin) is 1.57% (inactive). Also, the inhibition was -8.65% (inactive) in experiment [7] and 4.44% (inactive) in experiment [8].

Take `COc1ccc(OC)c(CNC(=O)COc2cc(=O)n(C)c3ccccc23)c1`: the viability in experiment [1] was 82%; in experiment [3], 82% (inactive); in experiment [4] it was 105% (inactive); in experiment [5], 88% (inactive); in experiment [6] (setting [9]), 85%; in experiment [6] (setting [10]) it was 88%. For the same compound, the Her2 level in experiment [2] was 86.5% (inactive). Besides, the differential viability (reversal) in experiment [6] (H69AR cells + 2 uM doxorubicin) was 2.97% (inactive). In addition, the inhibition in experiment [7] is 2.31% (inactive); in experiment [8], -4.67% (inactive).

`CN1C(=O)CC(N2CCC(C(N)=O)(N3CCCCC3)CC2)C1=O` (stereo not given): the viability in experiment [1] was 104%; in experiment [3] it was 104% (inactive); in experiment [4], 104% (inactive); in experiment [5], 98.9% (inactive); in experiment [6] (setting [9]), 91.6%; in experiment [6] (setting [10]) it was 98.9%. For the same compound, the Her2 level in experiment [2] was 86% (inactive). Besides, the differential viability (reversal) in experiment [6] (H69AR cells + 2 uM doxorubicin) is 7.3% (inactive). Also, the inhibition in experiment [7] is -6.8% (inactive); in experiment [8], 5.25% (inactive).
